Activity calls are given as the source filed them. No cut-off for these calls is given here.
Experiments:
[1] = target: Aldo-keto reductase family 1 member B1 (Rattus norvegicus, UniProt P07943); assay: Inhibition of rat lenses ALR2 using DL-glyceraldehyde as substrate preincubated for 10 mins followed by substrate addition measured for 4 mins
Procedure, shortened: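 ALR2 assay run at 30 °C in 1 mL containing 0.10 mM NADPH, 0.1 M sodium phosphate pH 6.2 and enzyme extract. The mixture was preincubated 10 min, then 10 mM DL-glyceraldehyde was added and NADPH oxidation followed for 4 min. Compounds were in DMSO diluted with water. Substrate-free blank rates were subtracted.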

Rattus norvegicus [2] = species on record: Rattus norvegicus; assay: Selectivity index, ratio of IC50 for rat kidney ALR1 to IC50 for rat lenses ALR2
[3] = target: Aldo-keto reductase family 1 member A1 (Rattus norvegicus, UniProt P51635); assay: Inhibition of rat kidney ALR1 using sodium D-glucuronate as substrate preincubated for 10 mins followed by substrate addition measured for 4 mins
Aldo-keto reductase family 1 member A1, sequence (P51635 whole entry, looked up): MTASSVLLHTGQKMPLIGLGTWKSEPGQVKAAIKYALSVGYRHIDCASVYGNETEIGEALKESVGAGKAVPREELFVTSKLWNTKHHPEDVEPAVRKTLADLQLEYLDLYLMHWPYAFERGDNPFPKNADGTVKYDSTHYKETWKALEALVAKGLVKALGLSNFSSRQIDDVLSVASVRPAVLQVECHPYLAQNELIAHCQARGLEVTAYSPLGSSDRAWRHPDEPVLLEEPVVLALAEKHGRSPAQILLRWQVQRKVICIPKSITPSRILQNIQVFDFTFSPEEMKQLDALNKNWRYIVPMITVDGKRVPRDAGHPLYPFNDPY
Procedure, shortened: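 ALR1 assay run at 37 °C in 1 mL containing 0.12 mM NADPH, 0.1 M sodium phosphate pH 7.2 and enzyme extract. The mixture was preincubated 10 min, then 20 mM sodium D-glucuronate was added and the reaction monitored for 4 min. The nonenzymatic NADPH oxidation rate without substrate was subtracted. Triplicates at ≥3 concentrations in the 20–80% inhibition range were used to build dose-response curves for IC50.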

[4] = Antidiabetic activity in STZ-induced diabetic Sprague-Dawley rat model assessed as aldose reductase activity at 50 uM//kg, po administered for 8 weeks (reference value: 44.66 +/- 2.7 U); type: functional, organism-based
Procedure, shortened: (§1)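 Diabetes was induced in rats by a single i.p. injection of streptozotocin, 35 mg/kg in 0.1 M citrate buffer pH 4.5. Animals with fasting blood glucose >150 mg/dl at 72 h were included. Treatment was given p.o. daily for 8 weeks as a suspension in 2% Tween 80 in saline. Diabetic controls received vehicle only. Lenses were dissected at sacrifice after 8 weeks.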

[5] = Antidiabetic activity in STZ-induced diabetic Sprague-Dawley rat model assessed as decrease in sorbitol level in lenses at 5 to 50 uM/kg, po administered for 8 weeks; type: functional, organism-based; procedure, shortened: as §1
[6] = Antidiabetic activity in STZ-induced diabetic Sprague-Dawley rat model assessed as effect on body weight at 5 uM/kg, po administered for 8 weeks (reference value: 186 +/- 6.91 g); type: functional, organism-based; procedure, shortened: as §1
[7] = Antidiabetic activity in STZ-induced diabetic Sprague-Dawley rat model assessed as aldose reductase activity at 5 uM//kg, po administered for 8 weeks (reference value: 44.66 +/- 2.7 U); type: functional, organism-based; procedure, shortened: as §1
[8] = Antidiabetic activity in STZ-induced diabetic Sprague-Dawley rat model assessed as delay in progression of cataract at 5 to 50 uM/kg, po administered for 8 weeks measured every week during compound dosing by slit-lamp microscopy; type: functional, organism-based; procedure, shortened: as §1
[9] = Antidiabetic activity in STZ-induced diabetic Sprague-Dawley rat model assessed as blood glucose level at 5 uM/kg, po administered for 8 weeks measured every week during compound dosing (reference value: 261.53 +/- 53 mg/dl); type: functional, organism-based; procedure, shortened: as §1
[10] = Antidiabetic activity in STZ-induced diabetic Sprague-Dawley rat model assessed as blood glucose level at 50 uM/kg, po administered for 8 weeks measured every week during compound dosing (reference value: 261.53 +/- 53 mg/dl); type: functional, organism-based; procedure, shortened: as §1
[11] = Antidiabetic activity in STZ-induced diabetic Sprague-Dawley rat model assessed as effect on body weight at 50 uM/kg, po administered for 8 weeks (reference value: 186 +/- 6.91 g); type: functional, organism-based; procedure, shortened: as §1
Rattus norvegicus [12] = assay: Antidiabetic activity in po dosed STZ-induced diabetic Sprague-Dawley rat model assessed as decrease in aldose reductase activity administered for 8 weeks; type: functional, organism-based; procedure, shortened: as §1
[13] = Antidiabetic activity in STZ-induced diabetic Sprague-Dawley rat model assessed as decrease in fructose level in lenses at 5 to 50 uM/kg, po administered for 8 weeks; type: functional, organism-based; procedure, shortened: as §1

SMILES	IC50 [1]	Ratio IC50 (Rattus norvegicus [2])	IC50 [3]	other results
O=C1NC(=O)[C@@]2(CCOc3ccc(F)cc32)N1	–	–	–	Activity [4]: 39 U
COc1cccc2c1OCC(C(=O)N[C@H](c1ncc(-c3ccc(Br)cc3)[nH]1)C(C)C)=C2	771 nM	4.42	3410 nM	–
NC(=O)[C@@H]1C[C@]2(NC(=O)NC2=O)c2cc(F)ccc2O1	–	–	–	Activity [4]: 36.3 U
O=C(C1=Cc2ccccc2OC1)N1CCC[C@H]1c1ncc(-c2ccc(Cl)cc2)[nH]1	337 nM	11.5	3880 nM	–
O=C(C1=Cc2ccccc2OC1)N1CCC[C@H]1c1ncc(-c2ccccc2)[nH]1	3670 nM	1.55	5720 nM	–
CC(C)[C@H](NC(=O)C1=Cc2ccccc2OC1)c1ncc(-c2ccccc2)[nH]1	4290 nM	2.19	9410 nM	–
O=C(NCc1ncc(-c2ccc(F)cc2)[nH]1)C1=Cc2ccccc2OC1	420 nM	4.38	1840 nM	–
COc1cccc2c1OCC(C(=O)N[C@H](c1ncc(-c3ccccc3)[nH]1)C(C)C)=C2	1000 nM	4.87	4870 nM	–
COc1cccc2c1OCC(C(=O)N1CCC[C@H]1c1ncc(-c3ccccc3)[nH]1)=C2	3070 nM	0.596	1830 nM	–
COc1ccc(-c2cnc(CNC(=O)C3=Cc4cccc(OC)c4OC3)[nH]2)cc1	899 nM	1.45	1310 nM	–
COc1cccc2c1OCC(C(=O)NCc1ncc(-c3ccccc3)[nH]1)=C2	731 nM	1.66	1210 nM	–
O=C(NCc1ncc(-c2ccc(Br)cc2)[nH]1)C1=Cc2ccccc2OC1	732 nM	4.61	3380 nM	–
O=C(NCc1ncc(-c2ccccc2)[nH]1)C1=Cc2ccccc2OC1	2120 nM	2.48	5190 nM	–

More lines, in order of falling IC50 [1], values ahead:

IC50 [1]	Ratio IC50 (Rattus norvegicus [2])	IC50 [3]	SMILES	other results
275 nM	9.22	2540 nM	COc1ccc(-c2cnc(CNC(=O)C3=Cc4ccccc4OC3)[nH]2)cc1	–
222 nM	10.9	2430 nM	O=C(C1=Cc2ccccc2OC1)N1CCC[C@H]1c1ncc(-c2cccnc2)[nH]1	–
220 nM	10.3	2280 nM	CC(C)[C@H](NC(=O)C1=Cc2ccccc2OC1)c1ncc(-c2ccc(Br)cc2)[nH]1	–
146 nM	9.71	1420 nM	COc1cccc2c1OCC(C(=O)N1CCC[C@H]1c1ncc(-c3cccnc3)[nH]1)=C2	–
114 nM	21.2	2420 nM	O=C(NCc1ncc(-c2ccc(Cl)cc2)[nH]1)C1=Cc2ccccc2OC1	–
91 nM	17.1	1560 nM	COc1cccc2c1OCC(C(=O)NCc1ncc(-c3ccc(Br)cc3)[nH]1)=C2	–
71 nM	22.8	1620 nM	COc1cccc2c1OCC(C(=O)NCc1ncc(-c3ccc(F)cc3)[nH]1)=C2	–
65 nM	22.2	1440 nM	COc1cccc2c1OCC(C(=O)NCc1ncc(-c3ccc(Cl)cc3)[nH]1)=C2	–
31 nM	110	3420 nM	COc1cccc2c1OCC(C(=O)N1CCC[C@H]1c1ncc(-c3ccc(Cl)cc3)[nH]1)=C2	Activity [5]: Active; Activity [6]: 309 g; Activity [7]: 41.3 U; Activity [4]: 39.5 U; Activity [8]: Active; Activity [9]: 139 mg/dL; Activity [10]: 130 mg/dL; Activity [11]: 320 g; Activity (Rattus norvegicus [12]): Dose-dependent effect; Activity [13]: Active

From ChEMBL document CHEMBL3875167, “Design and synthesis of chiral 2H-chromene-N-imidazolo-amino acid conjugates as aldose reductase inhibitors” (Eur J Med Chem, 2016)
